Source: ChEMBL document CHEMBL3593239, “PABA/NO lead optimization: Improved targeting of cytotoxicity to glutathione S-transferase P1-overexpressing cancer cells” (Bioorg Med Chem, 2015)
Active and inactive are the calls of the source. The calls are words filed in the database; no cut-off is given here.

Experiments:
[1] = Stability of the compound in phosphate buffer assessed as first-order initial rate constant for hydrolysis at pH 7.4 at 25 degC by HPLC trapping method; type: physicochemical
[2] = Stability of the compound in phosphate buffer assessed as first-order initial rate constant for hydrolysis at pH 7.4 at 37 degC by HPLC trapping method; type: physicochemical
[3] = Stability of the compound in phosphate buffer assessed as pseudo-first order rate constant at pH 7.4 at 37 degC by HPLC trapping method in presence of GSH; type: physicochemical
[4] = target: T1, Glutathione S-transferase P (Homo sapiens, UniProt P09211); assay: Prodrug conversion in phosphate buffer assessed as GSTP1 (unknown origin)-mediated nitric oxide release at 1 uM at pH 7.4 at 37 degC after 1 to 30 mins by LC/MS-MS analysis; type: ADME; conditions: pH 7.4, 1 µM
Summary of the method: (§1)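 Test compound at 1 µM reacted with 4 mM GSH containing 4 nM GSTP1 in 0.1 M phosphate, pH 7.4, at 37 °C. Products identified by LC–MS traces taken at 60 s and 30 min.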

[5] = target: T1, Glutathione S-transferase P; assay: Drug metabolism in phosphate buffer assessed as formation of GSTP1 (unknown origin)-mediated (S)-2-amino-5-((R)-1-(carboxymethylamino)-3-(4-cyano-5-(4-(methylamino)benzoyloxy)-2-nitrophenylthio)-1-oxopropan-2-ylamino)-5-oxopentanoic acid at 1 uM at pH 7.4 at 37 degC after 1 to 30 mins by LC-MS/MS analysis in presence of GSH; type: ADME; conditions: pH 7.4, 1 µM; summary of the method: as §1
[6] = target: T1, Glutathione S-transferase P; assay: Prodrug conversion in phosphate buffer assessed as GSTP1 (unknown origin)-mediated nitric oxide release […] measured per mol of compound at pH 7.4 at 37 degC by chemiluminescence assay in presence of GSH; type: ADME
[7] = target: T2, Glutathione S-transferase A1 (Homo sapiens, UniProt P08263); assay: Drug metabolism in phosphate buffer assessed as ratio of GSTA1 (unknown origin)-mediated (S)-2-amino-5-((R)-1-(carboxymethylamino)-3-(4-cyano-5-hydroxy-2-nitrophenylthio)-1-oxopropan-2-ylamino)-5-oxopentanoic acid formation from nitric oxide release pathway to GSTA1 (unknown origin)-mediated (Z)-1-(4-cyano-5-hydroxy-2-nitrophenoxy)-3,3-dimethyltriaz-1-ene 2-oxide formation from nitric oxide retained pathway at 1 uM at pH 7.4 at 37 degC after 30 mins by LC-MS/MS analysis in presence of GSH; type: ADME; conditions: pH 7.4, 0.5 h
T2 sequence (P08263 whole entry): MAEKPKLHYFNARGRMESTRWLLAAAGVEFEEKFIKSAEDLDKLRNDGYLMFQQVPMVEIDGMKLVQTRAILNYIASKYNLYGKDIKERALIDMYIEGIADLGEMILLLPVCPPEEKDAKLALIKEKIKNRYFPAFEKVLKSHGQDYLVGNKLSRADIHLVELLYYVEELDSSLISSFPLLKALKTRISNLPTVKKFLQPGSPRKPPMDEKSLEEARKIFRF
Summary of the method: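 Products analysed by LC–MS. The ratio is the NO-release-pathway product over the NO-retained-pathway phenolic product.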

[8] = target: T1, Glutathione S-transferase P; assay: Drug metabolism in human HL-60 cells assessed as GSTP1-mediated metabolite formation at 1 uM after 10 mins by LC-MS/MS analysis; type: ADME, cell-based; conditions: hl-60, 10 min
Summary of the method: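 HL-60 cells plated in flasks and incubated overnight at 37 °C, then treated with 1 µM compound for varying times. Cells broken by two freeze (−80 °C)/thaw (37 °C) cycles in 0.1% formic acid/acetonitrile 3:7. Precipitate spun out at 14,000g for 15 min. Supernatant filtered and analysed by LC–MS/MS on C18 with acetonitrile/water/0.1% formic acid gradient and ESI-QTOF detection.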

HL-60 [9] = assay: Cytotoxicity against human HL60 cells assessed as growth inhibition after 72 hrs by MTT assay; type: functional, cell-based; conditions: HL-60, 72 h
Summary of the method: (§2)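 HL-60 and U937 cells from ATCC, grown per supplier protocol, seeded and exposed to increasing concentrations for 72 h. Viability was read with a Promega assay run per the manufacturer's protocol. Six repeats per concentration, three independent experiments. IC50 derived by curve fitting.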

U-937 = assay: Cytotoxicity against human U937 cells assessed as growth inhibition after 72 hrs by MTT assay; type: functional, cell-based; conditions: U-937, 72 h; summary of the method: as §2
HL-60 [10] = assay: Induction of apoptosis in human HL60 cells assessed as activation of caspase 8 at 10 uM after 24 hrs by Western blot analysis; type: functional, cell-based
HL-60 [11] = assay: Induction of apoptosis in human HL60 cells assessed as activation of caspase 7 at 10 uM after 24 hrs by Western blot analysis; type: functional, cell-based
HL-60 [12] = assay: Induction of apoptosis in human HL60 cells assessed as cleavage of PARP at 10 uM after 24 hrs by Western blot analysis; type: functional, cell-based
HL-60 [13] = assay: Induction of SAPK/JNK phosphorylation in human HL-60 cells at 5 to 20 uM after 24 hrs by Western blot analysis

T1 sequence (P09211 whole entry): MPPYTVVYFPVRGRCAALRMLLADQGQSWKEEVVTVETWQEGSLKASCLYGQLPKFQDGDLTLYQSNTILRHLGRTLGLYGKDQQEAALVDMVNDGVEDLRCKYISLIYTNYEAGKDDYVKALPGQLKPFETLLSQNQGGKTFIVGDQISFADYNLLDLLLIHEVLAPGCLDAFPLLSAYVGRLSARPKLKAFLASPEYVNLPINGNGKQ

K [1]: 0.3 ×10⁻⁵ /s
K [2]: 1.1 ×10⁻⁴ /s
K [3]: 5.1 ×10⁻³ /s
Drug metabolism [4]: metabolite_detected
Drug metabolism [5]: metabolite_detected
NO yield [6]: > 1.9 mol/mol
Ratio [7]: 1
Drug metabolism [8]: metabolite_detected
Structure (SMILES): CNc1ccc(C(=O)Oc2cc(O/N=[N+](\[O-])N(C)C)c([N+](=O)[O-])cc2C#N)cc1
IC50 (HL-60 [9]): 9 µM
IC50 (U-937): 6.5 µM
Activity (HL-60 [10]): Active
Activity (HL-60 [11]): Active
Activity (HL-60 [12]): Active
Activity (HL-60 [13]): Active
